This is an account of results in paper PMC9055608 (RSC Advances, 2020).

The test system of one data set is SKMEL-28. In words: MTT cell proliferation assay, SKMEL-28. It counts as cell-based, human. As to conditions: SKMEL-28, skin; MTT, 72 h. In short, it runs like this:
(§1)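 ATCC lines grown in DMEM or RPMI-1640 with 10% heat-inactivated FBS and 1% penicillin/streptomycin at 37 °C, 5% CO2. Log-phase cells seeded at about 4000–5000/well and left to adhere 24 h. Sextuplicate wells, 72 h. MTT for 4 h, then DMSO and absorbance. IC50 taken from dose–response curves.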

The test system of another data set is A375. In words: MTT cell proliferation assay, A375. It is filed as cell-based, human. As to conditions: A375, melanoma; MTT, 72 h. Summed up: as §1
Data set [1] concerns MCF-7 xenograft tumour. The data set is described as follows: Drug efficacy in vivo, MCF-7 breast cancer model. Also on record: species or system nude mice. The following applies: positive control.
The subject of a further data set is HT-29. The data set is described as follows: MTT cell proliferation assay, HT-29. It is filed as cell-based, human. As to conditions: HT-29, colon; MTT, 72 h. Summed up: as §1
The next data set relates to MDA-MB453. The data set is described as follows: MTT cell proliferation assay, MDA-MB453. It is filed as cell-based, human. The following applies: MDA-MB453, breast; MTT, 72 h. Summed up: as §1
For orientation: Tetrazolium dyes change colour on reduction, which living cells bring about.

For the next data set, the system named is A-549. In words: MTT cell proliferation assay, A-549. It counts as cell-based, human. The following applies: A-549, lung; MTT, 72 h. In short, it runs like this:
as §1

The subject of another data set is Calu-3. The data set is described as follows: MTT cell proliferation assay, Calu-3. The following applies: Calu-3, lung; MTT, 72 h. It is filed as cell-based, human. In short, it runs like this:
as §1

For another data set, the system named is SKBR3. The data set is described as follows: MTT cell proliferation assay, SKBR3. It counts as cell-based, human. The following applies: SKBR3, breast; MTT, 72 h. In short, it runs like this: as §1
In another data set the test system is N87. The data set is described as follows: MTT cell proliferation assay, N87. As to conditions: N87, stomach; MTT, 72 h. It counts as cell-based, human. In short, it runs like this:
as §1

The next data set deals with DU-145. The data set is described as follows: MTT cell proliferation assay, DU-145. The following applies: DU-145, prostate; MTT, 72 h. It is filed as cell-based, human. In short, it runs like this: as §1
The subject of another data set is SKOV3. In words: MTT cell proliferation assay, SKOV3. It is filed as cell-based, human. The following applies: SKOV3, ovary; MTT, 72 h. Summed up:
as §1

Data set [2] concerns MCF-7 xenograft tumour. The data set is described as follows: Pathological tissue sections. It is filed as in vivo, nude mice. The following applies: positive control group, cisplatin 5 mg kg^−1. Summed up: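 Tumour-bearing nude mice were anaesthetised and killed after the 9-day dosing. Heart, liver, spleen, lung, kidney, brain and tumour were fixed in 10% formalin, embedded in paraffin, cut into 4 μm sections and stained with haematoxylin–eosin.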

For data set [3] the following is noted: cisplatin; cited from earlier work.
A further data set concerns MDA-MB231. In words: MTT cell proliferation assay, MDA-MB231. It is filed as cell-based, human. As to conditions: MDA-MB231, breast; MTT, 72 h. Summed up:
as §1

A further data set relates to MCF-7. In words: MTT cell proliferation assay, MCF-7. The following applies: MCF-7, breast; MTT, 72 h. It is filed as cell-based, human. Summed up:
as §1

Data set [4] in a line: Mouse weight during in vivo efficacy study. As to conditions: during the nine days of treatment. Set-up: species or system nude mice.

Each structure is given as a SMILES string.

On to `N.N.[Cl][Pt][Cl]` [Cisplatin, cis-platinum, reference compound], for which the IC50 with SKMEL-28 was 12.9 ± 0.96 µM; in the data set with A375 it was 5.28 ± 0.18 µM; in the data set with HT-29, 4.71 ± 0.17 µM; with MDA-MB453 it was 15.4 ± 0.83 µM; in the data set with A-549, 3.03 ± 0.24 µM; with Calu-3, 7.39 ± 0.25 µM. Moreover, the IC50 in the data set on SKBR3 is 3.04 ± 0.17 µM; in the data set on N87 it was 8.35 ± 0.3 µM; in the data set on DU-145, 2.82 ± 0.14 µM; in the data set with SKOV3, 4.15 ± 0.3 µM; with MDA-MB231, 12.8 ± 0.58 µM; with MCF-7, 11.2 ± 0.6 µM. The “Tumour weight (mean)” value in the data set with MCF-7 xenograft tumour [1] (group E, cisplatin 5 mg kg^−1 tail vein for 9 days) was determined as 299.53 ± 109.60. Also, the “Inhibition rate (IR) determined as tumour weight” value in the data set on MCF-7 xenograft tumour [1] (cisplatin 5 mg kg^−1 for 9 days) stood at 64.10%. Further, in the data set with MCF-7 xenograft tumour [2], the tumour histopathology result is “a large amount of tumour cell necrosis with nucleolysis”. In addition, the AUC0→t in data set [3] is 36 000 μg L^−1 h. For the same compound, in data set [3], the CL was 0.23 L·kg/h. In addition, the “mouse weight course (in words)” value in data set [4] is given as “obvious weight loss”.

For orientation: IC50 means the point on the concentration scale where inhibition reaches its midpoint.
